Data reported in the RNAGym collection of RNA variant scans (doi:10.1126/science.aae0568).
Variants at the floor of the assay were thinned out.

B1: tRNA (parent)
chain: GUUCCGUUGGCGUAAUGGUAACGCGUCUCCCUCCUAAGGAGAAGACUGCGGGUUCGAGUCCCGUACGGAACG

Variants of: B1
Assay: yeast fitness relative to wild type (ratio to wild type); higher = fitter; tRNA-Arg(CCU), competitive growth, 37 C, YPD
How it was run: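 Changes in genotype frequencies gave Darwinian fitness relative to wild type. Frequencies were read by 100-nucleotide paired-end sequencing of gene amplicons before and after pooled Saccharomyces cerevisiae strains, carrying tRNA-Arg(CCU) gene variants at the native locus, were competed in YPD at 37°C for 24 hours in six replicates. A genotype was kept only with ≥ 100 starting reads, and estimates < 0.5 were set to 0.5.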

Row | Variant | yeast fitness
1 | U2C A40C A69C | 0.633
2 | U2A G48A G50C U59C C60A | ≤ 0.5
3 | U2A U16G A69C | 0.85
4 | U2A A20C C66U | 0.753
5 | U2C A40U | 1.05
6 | U2A G17C C46U U59A | ≤ 0.5
7 | U2A U13A U35G U64A A65C | ≤ 0.5
8 | U2A U3G C11A G12A U16C C22G C62U | ≤ 0.5
9 | U2A A21U C29U A40U U53A C60A A65G | ≤ 0.5
10 | U2A C5U C66U | 0.661
11 | U2A U8C A15G | 0.667
12 | U2A G41C G50C C62G C66G | ≤ 0.5
13 | U2A G6A U28G | ≤ 0.5
14 | U2A A15U G38C G39A A43C C60G A65C | ≤ 0.5
15 | U2A G17A A45G | 0.587
16 | U2A C5G G41A A43U U54G A57U | ≤ 0.5
17 | U2A C5A G68C | ≤ 0.5
18 | U2A A21U C27U U28C C62G | ≤ 0.5
19 | U2A C24G A37C G56C | ≤ 0.5
20 | U2A G9C U16G U32G G52A G63C | ≤ 0.5
21 | U2A G9A C11U G51C C55U A69C A70U | ≤ 0.5
22 | U2A A20U U35C | ≤ 0.5
23 | U2A C33A C34U G56A | 0.542
24 | U2C A15U C30G C55U | 0.666

Row | Variant | yeast fitness
25 | U2A G23A G68U | ≤ 0.5
26 | U2A U3G C29G C30G C46A | ≤ 0.5
27 | U2A U3G C29G C30G C46G | 0.612
28 | U2C A14G U47G | 0.593
29 | U2A C4G C55A | 0.57
30 | U2A G12A A21C | 0.515
31 | U2A A20C C33A C55U | ≤ 0.5
32 | U2A C4A U13C C31A C49G A57G | ≤ 0.5
33 | U2A C11U G17A U64G | ≤ 0.5
34 | U2A U19G A70U | 0.68
35 | U2A A20U A40C | 0.552
36 | U2A A14G | 0.891
37 | U2A C30A | 0.819
38 | U2C A15U A20U A69U | ≤ 0.5
39 | U2A C33G A42C G63A | ≤ 0.5
40 | U2A A15U U16A C60U C62G A65C A69U | ≤ 0.5
41 | U2A C24U C29U C33U C34G A42U G58A | 0.56
42 | U2A C29A | 0.625
43 | U2A U19G A20U U64C | ≤ 0.5
44 | U2A C11G A57U C66U | 0.588
45 | U2A A70U | 1.06
46 | U2A A70G | 0.979
47 | U2A U47A A65C | ≤ 0.5
48 | U2C A14G C31G G58A | ≤ 0.5

Row | Variant | yeast fitness
49 | U2C A15C C24A G41C G68A | ≤ 0.5
50 | U2A G41A C66U | ≤ 0.5
51 | U2A G10A G17C U35C C55G | ≤ 0.5
52 | U2C A36U A65C | ≤ 0.5
53 | U2A G23A C29G C49U | 0.575
54 | U2C A14U A15G C30U C34U G51C C55U | 0.596
55 | U2A G10A U35C | ≤ 0.5
56 | U2A C5A G52C | ≤ 0.5
57 | U2A G25C A45U | 0.585
58 | U2A C27U A36G | 0.578
59 | U2A C27U A36C | ≤ 0.5
60 | U2A G9C U35A A36G | ≤ 0.5
61 | U2A C5U C29G A37U A65G | ≤ 0.5
62 | U2A U8A | 0.811
63 | U2A U8C | 1.01
64 | U2A C55A A69U | ≤ 0.5
65 | U2C A37U U53A | 0.727
66 | U2A A37U U53A C62U | ≤ 0.5
67 | U2A A20C G52A | 0.542
68 | U2A A57U | 0.663
69 | U2A C5A C22G C24U G50C | ≤ 0.5
70 | U2A C4U A69U | 0.787
71 | U2A A43U A57C C61U | 0.578
72 | U2A U19G C29G | ≤ 0.5

Row | Variant | yeast fitness
73 | U2A C11U G23A C29G | 0.527
74 | U2A C4U U8G C55G | 0.513
75 | U2A A65C | 0.848
76 | U2A G9C A14C C34U C60G | 0.551
77 | U2A C5U | 0.906
78 | U2A C5G | 0.728
79 | U2A C5A A21C | ≤ 0.5
80 | U2A C24G C31U C33G A42C A43U A65U | ≤ 0.5
81 | U2A G38C G44C A69U | ≤ 0.5
82 | U2A U19A A20C U26A A43G | ≤ 0.5
83 | U2A U7G A42G A45U G52A U64C A69U | ≤ 0.5
84 | U2A A14C C30U C34G G63A | 0.574
85 | U2A U16G C66G G68C | ≤ 0.5
86 | U2A U3A G51A C61G | 0.513
87 | U2C A15U U16A | 0.62
88 | U2A A14C A20G A36G U54C C55U G68C | 0.544
89 | U2A U47A | 0.851
90 | U2A C5G G17C G56C A57G G68U | 0.558
91 | U2A G23C C31U | ≤ 0.5
92 | U2A A40U G48C | ≤ 0.5
93 | U2A U53G | ≤ 0.5
94 | U2A C27U G67A | 0.531
95 | U2A A20G C29U C33A C55A C60G | ≤ 0.5
96 | U2A G6A | 0.775

Row | Variant | yeast fitness
97 | U2A U3A U16C C24U A69U | ≤ 0.5
98 | U2A C4A U26C C31U G38A | ≤ 0.5
99 | U2A U28C G41C U54A G67U | ≤ 0.5
100 | U2A C4A U13C A42G C55G G67A | ≤ 0.5
101 | U2A C27A C34U | ≤ 0.5
102 | U2A G23A C29G | 0.666
103 | U2A C5U G39C C60A | 0.541
104 | U2A C49U | 0.981
105 | U2A G41C G50C | ≤ 0.5
106 | U2A C24U A70C | 0.894
107 | U2A U26C C33G A42C C49G G58C C62G | ≤ 0.5
108 | U2A G48C G50A | 0.732
109 | U2A G9A A20C C24U C61G | ≤ 0.5
110 | U2C A14U C29U | 0.626
111 | U2A U28A A37C G58C A69G | ≤ 0.5
112 | U2A C5A U16C C30A | ≤ 0.5
113 | U2A G10A A20G U35C | ≤ 0.5
114 | U2C A20U G38C | ≤ 0.5
115 | U2A A40G A69U | 0.553
116 | U2A G9C U16G U32G U47A A57C C62U | ≤ 0.5
117 | U2A U32A A69C | 0.612
118 | U2A C11G C30A G44U A57G | ≤ 0.5
119 | U2A C11A C46U C49U | ≤ 0.5
120 | U2A U3C C4U C61A G67C | 0.59

Row | Variant | yeast fitness
121 | U2C A40C C66A | ≤ 0.5
122 | U2A G10C C27G G39U G50C G58A | ≤ 0.5
123 | U2C A14U | 0.764
124 | U2A A42U G67C | ≤ 0.5
125 | U2A C34U G48A C60U | 0.602
126 | U2C A14G G18A U32A U59A | ≤ 0.5
127 | U2A G6A C11U C31G A69U | ≤ 0.5
128 | U2A C61U | 0.768
129 | U2A U7A A15U G56A | ≤ 0.5
130 | U2A C24U | 0.95
131 | U2A G6C U7C A15U U35C G41A C60A A65U A69G | ≤ 0.5
132 | U2A A21G C29U A40U | 0.57
133 | U2A G6C G38A G68A | ≤ 0.5
134 | U2A A15C G58C A69U | ≤ 0.5
135 | U2A C5U C11U A14U G17A A21C G38C C49A | ≤ 0.5
136 | U2A U32C A57G | 0.652
137 | U2A A43C C61U | 0.572
138 | U2A G6C U7C G12A C30A G44A C66A | ≤ 0.5
139 | U2A A21G A36G G44C U59G | ≤ 0.5
140 | U2A A15G | 0.981
141 | U2C A37G G39A | ≤ 0.5
142 | U2C A14G G18A U32A A45C A69C | ≤ 0.5
143 | U2A G9A G23A C29G | ≤ 0.5
144 | U2A C4A C46G G52A | ≤ 0.5

Row | Variant | yeast fitness
145 | U2A A15G U16C A20C A21U U26C | 0.583
146 | U2A C5G G38C | ≤ 0.5
147 | U2A U3A U7A A57G | ≤ 0.5
148 | U2A C5U C31A C62U | ≤ 0.5
149 | U2A U8C G23A C29G | ≤ 0.5
150 | U2A A21C C24G U32A A42C A65U | ≤ 0.5
151 | U2A C33U C34U G38A G51A C55A A65U | ≤ 0.5
152 | U2A C29G C34A C60G | ≤ 0.5
153 | U2A G9A U13A C24A | ≤ 0.5
154 | U2A U32A A65U A69C | ≤ 0.5
155 | U2C A20U U28A | ≤ 0.5
156 | U2A U54C | 0.932
157 | U2C A14G G18A C33U C34U G39C | ≤ 0.5
158 | U2A A14U G41C | ≤ 0.5
159 | U2A U8C A42U | 0.64
160 | U2A G52A C61A | ≤ 0.5
161 | U2A U13A U35G | ≤ 0.5
162 | U2A A14U A20C U35A G38C A69U | ≤ 0.5
163 | U2A G68A | 0.825
164 | U2A A57U G68C | ≤ 0.5
165 | U2A U8A A42U G52C | ≤ 0.5
166 | U2A C5A G41A A42C G50C A70G | ≤ 0.5
167 | U2A C46A G58A | 0.622
